Bioassay records as filed in PubChem BioAssay.
Rows were chosen to be rich in hits. Some 3.6% of all compounds tested hit in one or more screens of this group.
HSF-1 act – HSF-1 activators, primary screen, NIH3T3-HGL cells, MG132 stress, luminescence, single point | NIH3T3-HGL HSF-1 luciferase reporter, 8 h; 100% = twice DMSO control signal | activation, % at 9 µM | 300,000 compounds, 1.7% hits | AID 504408, 2011;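 active means mean replicate activation of at least 50% with a set share of replicates each reaching 50%; inconclusive means only one of those two conditions met; inactive means mean below 50% and too few replicates reaching it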;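 further: 0% = median of the neutral control wells and 100% = twice that signal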
MITF act – activators of MITF-driven TRPM1 promoter reporter, primary screen, cell-based, SK-MEL-5, luciferase, single point | SK-MEL-5 TRPM1-promoter luciferase, 24 h; % of positive control, neutral wells = 0 | 300,000 compounds, 0.75% hits | AID 588334, 2011 | activation, % at 12.5 µM;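 active means mean activation of at least 80% with every replicate also reaching 80%; inconclusive means mean reaches 80% but some replicate falls short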;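 further: 0% = neutral control wells and 100% = parthenolide positive control wells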
Wnt act – Wnt/beta-catenin pathway activators, primary screen, cell-based, plate reader, single point; Wnt/beta-catenin reporter cell assay, activator; activation, % at 9.35 µM; 300,000 compounds, 1.2% hits; AID 743398, 2014; in the data active means activation above about 30%, passing the limit was not always enough; inconclusive means no clear call, values can overlap the other calls;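 further: 0% = neutral control wells and 100% = positive control wells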
SR-BI DiI inh – inhibitors of SR-BI mediated HDL lipid uptake, primary screen, ldlA[mSR-BI] cells, fluorescence, single point. ldlA[mSR-BI] CHO cells, DiI-HDL uptake fluorescence, 3 h. 320,000 compounds, 0.96% hits. Scavenger receptor class B member 1 (Mus musculus), Q61009. inhibition, % at 12.5 µM. AID 488896, 2010;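 active means mean replicate inhibition of at least 70% and a set share of replicates each scoring 70 or more; inconclusive means meets just one of the two criteria; inactive means fails both criteria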;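 further: 0% = median of neutral control wells and 100% = median of positive control wells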
Target sequence (Q61009 whole entry, looked up): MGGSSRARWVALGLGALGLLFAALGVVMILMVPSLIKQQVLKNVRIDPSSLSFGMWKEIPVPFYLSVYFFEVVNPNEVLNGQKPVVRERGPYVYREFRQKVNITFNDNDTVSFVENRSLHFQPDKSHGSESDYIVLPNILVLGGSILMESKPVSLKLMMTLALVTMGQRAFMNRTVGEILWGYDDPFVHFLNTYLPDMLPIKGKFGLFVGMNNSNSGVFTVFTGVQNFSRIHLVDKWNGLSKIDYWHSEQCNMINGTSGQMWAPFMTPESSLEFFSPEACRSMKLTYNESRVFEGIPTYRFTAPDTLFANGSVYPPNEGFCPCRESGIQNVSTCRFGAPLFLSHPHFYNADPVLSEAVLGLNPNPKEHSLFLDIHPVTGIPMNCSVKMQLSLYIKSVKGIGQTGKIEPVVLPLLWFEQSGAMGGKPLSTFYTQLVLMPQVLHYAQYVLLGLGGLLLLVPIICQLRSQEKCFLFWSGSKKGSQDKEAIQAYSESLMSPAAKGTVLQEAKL
SR-BI DiI-HDL act – activators of SR-BI mediated DiI-HDL uptake, primary screen, ldlA[mSR-BI] CHO cells, DiI fluorescence; 3 h; 100 = double the neutral-control signal; activation, % at 12.5 µM; 320,000 compounds, 0.096% hits; AID 504775, 2011;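 active means mean replicate activation of at least 60% and every replicate at or above 60%; inconclusive means mean or all-replicate condition met, but not both; inactive means mean below 60% and not all replicates reaching 60%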;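 further: 0% = median plate neutral-control signal and 100% = twice that signal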
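Assay system: CHO ldlA[mSR-BI] cells, LDL receptor-null, SR-BI overexpressing; medium: Ham's F12 with 0.5% BSA, HEPES 25 mM, pH 7.4; also added: DiI-HDL 10 µg/mL; timing: 3 h uptake period with compound, 37 °C; signal: DiI fluorescence, bottom read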
* = called active by the depositor; ? = inconclusive; . = not tested or not shown; ! = not confirmed by another sample.

SMILES	HSF-1 act	MITF act	Wnt act	SR-BI DiI inh	SR-BI DiI-HDL act
COc1ccccc1Nc1ncc(C(=O)Nc2ccc(OC)c(OC)c2)c2ccccc12	8	-2	.	83*	-83
COc1ccc2c(c1OC)C(=O)N1N=C(c3ccc(F)cc3)CC21 (configuration not stated)	8	22	10	6	-6
O=[N+]([O-])c1ccc(-c2cnc(SCc3ccccc3Cl)[nH]2)cc1	56*	55	.	44	-44
Fc1ccc(/C=N/c2c(-c3ccc(F)cc3)nc3n2CCS3)cc1	2	17	.	77*	-77
O=[N+]([O-])c1ccc(N/N=C/c2sc(N3CCOCC3)nc2-c2ccccc2)c(S(=O)(=O)Nc2ccc(Cl)cc2)c1	-22	-71	3	118*	-118
Cc1[nH]n(-c2ccccc2)c(=O)c1/C=N/NC(=O)c1cccc(F)c1	11	-2	2	132*	-132
CCCCN1CC(COCc2ccccc2)Oc2cccc(Oc3ccc(SC)c(C)c3)c2S1(=O)=O (configuration not stated)	.	.	-2	.	.
O=C(O)C1Nc2c(O)cc(Cl)c([N+](=O)[O-])c2C2C=CCC12 (configuration not stated)	-1	-3	.	83*	-83
O=Nc1ccc(Br)cn1	.	.	2	.	.
CCOC(=O)c1ccc(Nc2nc(C)cc(C)c2C#N)cc1	12	-4	1	73*	-73
Cc1nc(SCc2ccc(C#N)cc2)n[nH]1	47	.	2	24	-24
Cc1cccc(OCC(=O)Nc2ccc3c(c2)nc(CCN2CCCCC2)n3C)c1	84*	-4	-5	-18	18
C[C@H]1CCCCO[C@@H](CN(C)C(=O)NC2CCCCC2)[C@@H](C)CN([C@@H](C)CO)C(=O)c2cc(NC(=O)Cc3ccccc3)ccc2O1	.	.	-2	.	.
C(=N\Nc1nc(-c2ccccc2)cs1)/c1ccco1	19	97*	.	19	-19
O=C(N/N=C/c1sc2ccccc2c1O)c1ccccc1	270*	-27	.	118*	-118
COC(=O)C1CCc2c(ccc3c2CCCC3)C1=O (configuration not stated)	.	101*	-4	9	-9
COc1ccc2nc(NC3=NC(C(=O)Nc4ccc(C)cc4)CC(=O)N3)nc(C)c2c1 (configuration not stated)	25	.	.	.	.
CCN(CCO)Cc1csc2ccc(C(C)(C)C)cc12	-16	2	.	61	-61
COc1ccc(Cl)cc1NC(=O)C1CCN(C(=O)C2CC(=O)N(c3ccc(C)cc3)C2)CC1 (configuration not stated)	5	1	0	89*	-89
O=C(Nc1ccc(Cl)c(Cl)c1)OCc1cccnc1	-10	86*	18	21	-21
c1ccc(-c2noc(-c3cccnc3)n2)cc1	21	77	?	-12	12
Cc1cccc(NC(=S)NNC(=O)c2csc(C(C)C)c2)c1	17	.	50*	15	-15
COc1cccc(-n2cnc3sc(-c4ccccc4)cc3c2=O)c1	54*	101*	24	53	-53
O=C1CSC(=S)N1Nc1ccccc1	.	-10	-3	-10	10
COc1ccccc1/C=N/NC(=O)C(=O)Nc1ccccc1OC(F)(F)C(F)F	-9	6	-1	55	-55
SMILES	HSF-1 act	MITF act	Wnt act	SR-BI DiI inh	SR-BI DiI-HDL act
OC[C@@H]1CN(Cc2cccc(C(F)(F)F)c2)C[C@H](n2cnc3c(NC4CC4)ncnc32)O1	.	.	-2	.	.
COc1ccc(C(=O)C(=O)N2CCN(C(=O)c3ccccc3C(F)(F)F)CC2)cc1OC	.	.	-4	.	.
Nc1ncnn1Cc1ccccc1	.	.	-7	.	.
Cn1c(C(=O)NCCc2c[nH]c3ccccc23)cc2sccc21	-3	101*	13	34	-34
COc1cc(/C=C2/CC/C(=C/c3ccc(O)c(OC)c3)C2=O)ccc1O	6	-11	2	.	.
Cc1cc(=O)[nH]c2nc3ccccc3n12	.	.	2	.	.
